Measurements published in ChEMBL document CHEMBL3596119, “Synthesis and biological characterization of a promising F-18 PET tracer for vesicular acetylcholine transporter” (Bioorg Med Chem, 2015).

Experiments:
Heart [1] = assay: Biodistribution in Sprague-Dawley rat heart at 2.2 MBq/120 uL, iv after 60 mins by gamma counting; assay type: ADME, organism-based; settings: in vivo, 1 h
Procedure, shortened: (§1)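 Adult male SD rats, isoflurane (2-3%)/oxygen anesthesia, tail-vein injection of ~2.2 MBq/120 μL tracer in 10% ethanol in saline; euthanized under anesthesia at the stated time (n = 4 per time point). Brain dissected into regions, remainder kept for total brain; organs, blood, bone collected and weighed, gamma-counted against a standard dilution of injectate; %ID/g calculated.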

Blood [2] = assay: Biodistribution in Sprague-Dawley rat blood at 2.2 MBq/120 uL, iv after 5 mins by gamma counting; assay type: ADME, organism-based; settings: in vivo; procedure, shortened: as §1
Kidney [3] = assay: Biodistribution in Sprague-Dawley rat kidney at 2.2 MBq/120 uL, iv after 120 mins by gamma counting; assay type: ADME, organism-based; settings: in vivo, 2 h; procedure, shortened: as §1
Pancreas [4] = assay: Biodistribution in Sprague-Dawley rat pancreas at 2.2 MBq/120 uL, iv after 5 mins by gamma counting; assay type: ADME, organism-based; settings: in vivo; procedure, shortened: as §1
Kidney [5] = assay: Biodistribution in Sprague-Dawley rat kidney at 2.2 MBq/120 uL, iv after 60 mins by gamma counting; assay type: ADME, organism-based; settings: in vivo, 1 h; procedure, shortened: as §1
Kidney [6] = assay: Biodistribution in Sprague-Dawley rat kidney at 2.2 MBq/120 uL, iv after 30 mins by gamma counting; assay type: ADME, organism-based; settings: in vivo, 0.5 h; procedure, shortened: as §1
Heart [7] = assay: Biodistribution in Sprague-Dawley rat heart at 2.2 MBq/120 uL, iv after 30 mins by gamma counting; assay type: ADME, organism-based; settings: in vivo, 0.5 h; procedure, shortened: as §1
Cerebellum = assay: Biodistribution in Sprague-Dawley rat cerebellum at 2.2 MBq/120 uL, iv after 5 mins by gamma counting; assay type: ADME, organism-based; settings: in vivo; procedure, shortened: as §1
Rattus norvegicus [8] = assay: Biodistribution in Sprague-Dawley rat fat at 2.2 MBq/120 uL, iv after 5 mins by gamma counting; assay type: ADME, organism-based, Adipose tissue; settings: in vivo; procedure, shortened: as §1
Blood [9] = assay: Biodistribution in Sprague-Dawley rat blood at 2.2 MBq/120 uL, iv after 120 mins by gamma counting; assay type: ADME, organism-based; settings: in vivo, 2 h; procedure, shortened: as §1
Striatum [10] = assay: Biodistribution in Sprague-Dawley rat striatum at 2.2 MBq/120 uL, iv after 5 mins by gamma counting; assay type: ADME, organism-based; settings: in vivo; procedure, shortened: as §1
Spleen [11] = assay: Biodistribution in Sprague-Dawley rat spleen at 2.2 MBq/120 uL, iv after 5 mins by gamma counting; assay type: ADME, organism-based; settings: in vivo; procedure, shortened: as §1
Lung [12] = assay: Biodistribution in Sprague-Dawley rat lung at 2.2 MBq/120 uL, iv after 120 mins by gamma counting; assay type: ADME, organism-based; settings: in vivo, 2 h; procedure, shortened: as §1
Heart [13] = assay: Biodistribution in Sprague-Dawley rat heart at 2.2 MBq/120 uL, iv after 120 mins by gamma counting; assay type: ADME, organism-based; settings: in vivo, 2 h; procedure, shortened: as §1
Hippocampus = assay: Biodistribution in Sprague-Dawley rat hippocampus at 2.2 MBq/120 uL, iv after 5 mins by gamma counting; assay type: ADME, organism-based; settings: in vivo; procedure, shortened: as §1
Plasma [14] = assay: Drug metabolism in Sprague-Dawley rat plasma assessed as radioactivity at 15 to 106 MBq, iv after 5 to 60 mins by HPLC analysis; assay type: ADME, organism-based
Kidney [15] = assay: Biodistribution in Sprague-Dawley rat kidney at 2.2 MBq/120 uL, iv after 5 mins by gamma counting; assay type: ADME, organism-based; settings: in vivo; procedure, shortened: as §1
Striatum [16] = assay: Biodistribution in Sprague-Dawley rat striatum at 2.2 MBq/120 uL, iv after 120 mins by gamma counting; assay type: ADME, organism-based; settings: in vivo, 2 h; procedure, shortened: as §1
Rattus norvegicus [17] = assay: Biodistribution in Sprague-Dawley rat brain stem at 2.2 MBq/120 uL, iv after 5 mins by gamma counting; assay type: ADME, organism-based; settings: in vivo; procedure, shortened: as §1
Rattus norvegicus [18] = assay: Biodistribution in Sprague-Dawley rat total brain at 2.2 MBq/120 uL, iv after 60 mins by gamma counting; assay type: ADME, organism-based; settings: in vivo, 1 h
Procedure, shortened: (§2)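 Injected by tail vein in 10% ethanol in saline into adult male SD rats under 2-3% isoflurane/oxygen anesthesia. Rats were killed under anesthesia, n = 4 per time point. Total brain and other tissues were weighed and gamma-counted against a standard dilution of the injectate. Values are %ID/g.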

Plasma [19] = assay: Metabolic stability in monkey plasma assessed as radioactivity at 15 to 106 MBq after 5 to 60 mins by HPLC analysis; assay type: ADME, cell-free, Macaca mulatta; settings: rhesus monkey
Liver [20] = assay: Biodistribution in Sprague-Dawley rat liver at 2.2 MBq/120 uL, iv after 5 mins by gamma counting; assay type: ADME, organism-based; settings: in vivo; procedure, shortened: as §1
Liver [21] = assay: Biodistribution in Sprague-Dawley rat liver at 2.2 MBq/120 uL, iv after 60 mins by gamma counting; assay type: ADME, organism-based; settings: in vivo, 1 h; procedure, shortened: as §1
Bone [22] = assay: Biodistribution in Sprague-Dawley rat bone at 2.2 MBq/120 uL, iv after 30 mins by gamma counting; assay type: ADME, organism-based, Bone element; settings: in vivo, 0.5 h; procedure, shortened: as §1
Striatum [23] = assay: Biodistribution in Sprague-Dawley rat striatum at 2.2 MBq/120 uL, iv after 30 mins by gamma counting; assay type: ADME, organism-based; settings: in vivo, 0.5 h; procedure, shortened: as §1
Rattus norvegicus [24] = assay: Biodistribution in Sprague-Dawley rat total brain at 2.2 MBq/120 uL, iv after 30 mins by gamma counting; assay type: ADME, organism-based; settings: in vivo, 0.5 h; procedure, shortened: as §2
Pancreas [25] = assay: Biodistribution in Sprague-Dawley rat pancreas at 2.2 MBq/120 uL, iv after 60 mins by gamma counting; assay type: ADME, organism-based; settings: in vivo, 1 h; procedure, shortened: as §1
Bone [26] = assay: Biodistribution in Sprague-Dawley rat bone at 2.2 MBq/120 uL, iv after 5 mins by gamma counting; assay type: ADME, organism-based, Bone element; settings: in vivo; procedure, shortened: as §1
Lung [27] = assay: Biodistribution in Sprague-Dawley rat lung at 2.2 MBq/120 uL, iv after 30 mins by gamma counting; assay type: ADME, organism-based; settings: in vivo, 0.5 h; procedure, shortened: as §1
Thalamus = assay: Biodistribution in Sprague-Dawley rat thalamus at 2.2 MBq/120 uL, iv after 5 mins by gamma counting; assay type: ADME, organism-based; settings: in vivo; procedure, shortened: as §1
[28] = Drug uptake in cynomolgus monkey striatum at 296 to 410 MBq administered via venous catheter after 120 mins by microPET imaging; assay type: ADME, Macaca fascicularis; settings: in vivo, iv, 2 h
Procedure, shortened: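 Male cynomolgus monkeys (6-8 kg) were fasted 12 h, induced with ketamine/glycopyrrolate i.m., then kept on 0.75-2.0% isoflurane at 37 °C. After a transmission scan for attenuation correction, a 2 h dynamic microPET scan was acquired. Framing was 3×1, 4×2, 3×3, 20×5 min. Striatal uptake was read as SUV from time-activity curves, with cerebellum as reference.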

Bone [29] = assay: Biodistribution in Sprague-Dawley rat bone at 2.2 MBq/120 uL, iv after 60 mins by gamma counting; assay type: ADME, organism-based, Bone element; settings: in vivo, 1 h; procedure, shortened: as §1
Muscle tissue [30] = assay: Biodistribution in Sprague-Dawley rat muscle at 2.2 MBq/120 uL, iv after 30 mins by gamma counting; assay type: ADME, organism-based; settings: in vivo, 0.5 h; procedure, shortened: as §1
Pancreas [31] = assay: Biodistribution in Sprague-Dawley rat pancreas at 2.2 MBq/120 uL, iv after 30 mins by gamma counting; assay type: ADME, organism-based; settings: in vivo, 0.5 h; procedure, shortened: as §1
Rattus norvegicus [32] = assay: Biodistribution in Sprague-Dawley rat fat at 2.2 MBq/120 uL, iv after 60 mins by gamma counting; assay type: ADME, organism-based, Adipose tissue; settings: in vivo, 1 h; procedure, shortened: as §1
Muscle tissue [33] = assay: Biodistribution in Sprague-Dawley rat muscle at 2.2 MBq/120 uL, iv after 120 mins by gamma counting; assay type: ADME, organism-based; settings: in vivo, 2 h; procedure, shortened: as §1
Lung [34] = assay: Biodistribution in Sprague-Dawley rat lung at 2.2 MBq/120 uL, iv after 60 mins by gamma counting; assay type: ADME, organism-based; settings: in vivo, 1 h; procedure, shortened: as §1
Spleen [35] = assay: Biodistribution in Sprague-Dawley rat spleen at 2.2 MBq/120 uL, iv after 120 mins by gamma counting; assay type: ADME, organism-based; settings: in vivo, 2 h; procedure, shortened: as §1
Muscle tissue [36] = assay: Biodistribution in Sprague-Dawley rat muscle at 2.2 MBq/120 uL, iv after 5 mins by gamma counting; assay type: ADME, organism-based; settings: in vivo; procedure, shortened: as §1
Spleen [37] = assay: Biodistribution in Sprague-Dawley rat spleen at 2.2 MBq/120 uL, iv after 30 mins by gamma counting; assay type: ADME, organism-based; settings: in vivo, 0.5 h; procedure, shortened: as §1
Liver [38] = assay: Biodistribution in Sprague-Dawley rat liver at 2.2 MBq/120 uL, iv after 120 mins by gamma counting; assay type: ADME, organism-based; settings: in vivo, 2 h; procedure, shortened: as §1
Spleen [39] = assay: Biodistribution in Sprague-Dawley rat spleen at 2.2 MBq/120 uL, iv after 60 mins by gamma counting; assay type: ADME, organism-based; settings: in vivo, 1 h; procedure, shortened: as §1

O=C(c1ccc(F)cc1)C1CCN(C2Cc3c(cccc3OCC[18F])CC2O)CC1 (single isomer, unassigned; (-))
Drug uptake (Heart [1]): 0.357 % ID/g | Drug uptake (Blood [2]): 0.209 % ID/g | Drug uptake (Kidney [3]): 0.489 % ID/g | Drug uptake (Pancreas [4]): 1.202 % ID/g | Drug uptake (Kidney [5]): 0.604 % ID/g | Drug uptake (Kidney [6]): 0.883 % ID/g | Drug uptake (Heart [7]): 0.39 % ID/g | Drug uptake (Cerebellum): 0.593 % ID/g | Drug uptake (Rattus norvegicus [8]): 0.144 % ID/g | Drug uptake (Blood [9]): 0.356 % ID/g | Drug uptake (Striatum [10]): 0.782 % ID/g | Drug uptake (Spleen [11]): 1.265 % ID/g | Drug uptake (Lung [12]): 0.551 % ID/g | Drug uptake (Heart [13]): 0.336 % ID/g | Drug uptake (Hippocampus): 0.645 % ID/g | Drug metabolism (Plasma [14]): metabolite_detected | Drug uptake (Kidney [15]): 2.363 % ID/g | Drug uptake (Striatum [16]): 0.761 % ID/g | Drug uptake (Rattus norvegicus [17]): 0.683 % ID/g | Drug uptake (Rattus norvegicus [18]): 0.425 % ID/g | Stability (Plasma [19]): 76% | Drug uptake (Liver [20]): 1.065 % ID/g | Drug uptake (Liver [21]): 0.456 % ID/g | Drug uptake (Bone [22]): 0.369 % ID/g | Drug uptake (Striatum [23]): 0.886 % ID/g | Drug uptake (Rattus norvegicus [24]): 0.482 % ID/g | Drug uptake (Pancreas [25]): 1.324 % ID/g | Drug uptake (Bone [26]): 0.426 % ID/g | Drug uptake (Lung [27]): 0.973 % ID/g | Drug uptake (Thalamus): 0.691 % ID/g | Drug uptake [28]: Not Active | Drug uptake (Bone [29]): 0.403 % ID/g | Drug uptake (Muscle tissue [30]): 0.258 % ID/g | Drug uptake (Pancreas [31]): 1.2 % ID/g | Drug uptake (Rattus norvegicus [32]): 0.548 % ID/g | Drug uptake (Muscle tissue [33]): 0.235 % ID/g | Drug uptake (Lung [34]): 0.738 % ID/g | Drug uptake (Spleen [35]): 0.376 % ID/g | Drug uptake (Muscle tissue [36]): 0.171 % ID/g | Drug uptake (Spleen [37]): 0.685 % ID/g | Drug uptake (Liver [38]): 0.382 % ID/g | Drug uptake (Spleen [39]): 0.505 % ID/g
